pIC50: −log10 of the molar value. Each block holds one compound with its values, some of them ahead of it. The source made the active and inactive calls. The rule behind the calls is not given here.
Experiments:
[1] = tested on: Schizosaccharomyces pombe; test: Inhibition of HSET in Schizosaccharomyces pombe TY27 overexpressing GFP-HSET assessed as inhibition of HSET overproduction-induced lethal growth defects by measuring growth restoring activity incubated for 3 days by agar plate-based method
Method in brief: (§1)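 Fission yeast TY27: drug-sensitive YA8 background (h+ bfr1::ura4+ pmd1::hisG leu1 ura4) carrying the pREP41-GFP-HSET plasmid, with the pREP41-GFP vector strain TY26 alongside. Simple plate assay on rich YE5S agar plates, read as restoration of growth of the HSET-overproducing cells. Screened set included SCADS Inhibitor Kits and inhibitors aimed at tubulin or Eg5.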

[2] = tested on: Schizosaccharomyces pombe; test: Inhibition of HSET in Schizosaccharomyces pombe TY27 overexpressing GFP-HSET assessed as inhibition of HSET overproduction-induced lethality by measuring cell growth at 3.3 uM incubated for 2 to 3 days (reference value: 5%); set-up: scale not given: the % may be the effect or the level left
[3] = tested on: Schizosaccharomyces pombe; test: Inhibition of HSET in Schizosaccharomyces pombe TY27 overexpressing GFP-HSET assessed as inhibition of HSET overproduction-induced lethality by measuring cell viability at 3.3 uM incubated for 2 to 3 days relative to control
[4] = tested on: Schizosaccharomyces pombe; test: (§2) Inhibition of HSET in Schizosaccharomyces pombe TY27 overexpressing GFP-HSET assessed as reversion of HSET-induced lethal abnormal monopolar spindle formation to bipolar formation by measuring cells containing monopolar spindles at 0.1 ug/ml incubated for 2 days by wide field inverted epifluorescence microscopic method (reference value: 76%); set-up: scale not given: the % may be the effect or the level left
[5] = tested on: Schizosaccharomyces pombe; test: as §2, with “1” for “0.1”; set-up: scale not given: the % may be the effect or the level left
MDA-MB-231 = test: Antiproliferative activity against human MDA-MB-231 cells assessed as inhibition of cell viability incubated for 48 hrs by MTT assay; type: functional, cell-based; settings: MDA-MB-231, 48 h
WI-38 = test: Antiproliferative activity against human WI38 cells assessed as inhibition of cell viability incubated for 48 hrs by MTT assay; type: functional, cell-based; settings: WI-38, 48 h
[6] = molecular target: T1, Kinesin-like protein KIFC1 (Homo sapiens) (UniProt Q9BW19); test: (§3) Inhibition of HSET in human MDA-MB-231 cells overexpressing HSET and possessing supernumerary centrosomes assessed as inhibition of centrosome clustering by measuring increase in multipolar spindle formation at 250 uM incubated for 24 hrs by Hoechst 33342 staining based fluorescence microscopic method; type: cell-based
T1 sequence (whole entry): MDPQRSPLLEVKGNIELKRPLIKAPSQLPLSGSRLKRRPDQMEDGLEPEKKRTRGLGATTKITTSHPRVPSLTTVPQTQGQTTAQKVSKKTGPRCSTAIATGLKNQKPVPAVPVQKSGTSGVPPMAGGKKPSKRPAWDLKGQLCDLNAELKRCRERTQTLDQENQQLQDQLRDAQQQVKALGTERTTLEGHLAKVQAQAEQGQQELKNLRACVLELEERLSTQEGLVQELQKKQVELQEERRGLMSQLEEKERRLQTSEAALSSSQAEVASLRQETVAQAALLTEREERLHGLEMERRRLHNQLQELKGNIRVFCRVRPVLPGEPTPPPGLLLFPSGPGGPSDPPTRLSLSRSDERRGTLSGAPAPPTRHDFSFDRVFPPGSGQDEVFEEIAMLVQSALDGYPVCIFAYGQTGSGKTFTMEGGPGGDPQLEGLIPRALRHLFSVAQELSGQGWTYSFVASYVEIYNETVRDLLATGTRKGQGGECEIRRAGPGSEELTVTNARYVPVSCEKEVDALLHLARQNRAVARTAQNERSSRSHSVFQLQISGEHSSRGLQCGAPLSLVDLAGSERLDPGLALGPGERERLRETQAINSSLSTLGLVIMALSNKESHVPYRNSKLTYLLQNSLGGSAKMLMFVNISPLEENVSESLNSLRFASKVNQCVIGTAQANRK

[7] = tested on: Schizosaccharomyces pombe; test: Inhibition of HSET in Schizosaccharomyces pombe TY27 overexpressing GFP-HSET assessed as inhibition of HSET overproduction-induced lethality by measuring increase in cell viability at 3.3 uM incubated for 2 to 3 days relative to control
[8] = tested on: Schizosaccharomyces pombe; test: Inhibition of tubulin in Schizosaccharomyces pombe TY27 overexpressing GFP-HSET assessed as growth restoring activity incubated for 3 days by agar plate-based method; method in brief: as §1
[9] = tested on: Schizosaccharomyces pombe; test: Inhibition of Eg5 in Schizosaccharomyces pombe TY27 overexpressing GFP-HSET assessed as growth restoring activity incubated for 3 days by agar plate-based method; method in brief: as §1
[10] = tested on: Schizosaccharomyces pombe; test: Inhibition of HSET in Schizosaccharomyces pombe TY27 overexpressing GFP-HSET assessed as inhibition of HSET overproduction-induced lethal growth defects by measuring growth restoring activity at 6.25 to 50 ug/spot incubated for 3 days by agar plate-based method; method in brief: as §1
[11] = tested on: Schizosaccharomyces pombe; test: Inhibition of HSET in Schizosaccharomyces pombe TY27 overexpressing GFP-HSET assessed as inhibition of HSET overproduction-induced lethality by measuring cell growth at 2.8 uM incubated for 2 to 3 days (reference value: 6%); set-up: scale not given: the % may be the effect or the level left
[12] = tested on: Schizosaccharomyces pombe; test: Inhibition of HSET in Schizosaccharomyces pombe TY27 overexpressing GFP-HSET assessed as inhibition of HSET overproduction-induced lethality by measuring cell viability at 2.8 uM incubated for 2 to 3 days relative to control
[13] = tested on: Schizosaccharomyces pombe; test: Inhibition of HSET in Schizosaccharomyces pombe TY27 overexpressing GFP-HSET assessed as inhibition of HSET overproduction-induced lethality by measuring increase in cell viability at 2.8 uM incubated for 2 to 3 days relative to control
[14] = tested on: Schizosaccharomyces pombe; test: Inhibition of HSET in Schizosaccharomyces pombe TY27 overexpressing GFP-HSET assessed as inhibition of HSET overproduction-induced lethal growth defects by measuring growth restoring activity at 25 ng/spot incubated for 3 days by agar plate-based method; method in brief: as §1
[15] = tested on: Schizosaccharomyces pombe; test: Inhibition of HSET in Schizosaccharomyces pombe TY27 overexpressing GFP-HSET assessed as inhibition of HSET overproduction-induced lethality by measuring cell growth at 0.25 uM incubated for 2 to 3 days (reference value: 8%); set-up: scale not given: the % may be the effect or the level left
[16] = tested on: Schizosaccharomyces pombe; test: Inhibition of HSET in Schizosaccharomyces pombe TY27 overexpressing GFP-HSET assessed as inhibition of HSET overproduction-induced lethality by measuring cell viability at 0.25 uM incubated for 2 to 3 days relative to control
[17] = tested on: Schizosaccharomyces pombe; test: as §2, with “0.01” for “0.1”; set-up: scale not given: the % may be the effect or the level left
[18] = molecular target: T1, Kinesin-like protein KIFC1 (Homo sapiens); test: as §3, with “bipolar” for “increase in multipolar”, “20” for “250”, “method relative to control” for “method”; type: cell-based; set-up: scale not given: the % may be the effect or the level left
[19] = molecular target: T1, Kinesin-like protein KIFC1 (Homo sapiens); test: as §3, with “bipolar” for “increase in multipolar”, “40” for “250”, “method relative to control” for “method”; type: cell-based; set-up: scale not given: the % may be the effect or the level left
[20] = molecular target: T1, Kinesin-like protein KIFC1 (Homo sapiens); test: as §3, with “20” for “250”, “method relative to control” for “method”; type: cell-based; set-up: scale not given: the % may be the effect or the level left
[21] = molecular target: T1, Kinesin-like protein KIFC1 (Homo sapiens); test: as §3, with “40” for “250”, “method relative to control” for “method”; type: cell-based; set-up: scale not given: the % may be the effect or the level left
[22] = molecular target: T1, Kinesin-like protein KIFC1 (Homo sapiens); test: Inhibition of HSET in human MDA-MB-231 cells overexpressing HSET and possessing supernumerary centrosomes assessed as inhibition of centrosome clustering by measuring increase in multipolar spindle formation incubated for 24 hrs by Hoechst 33342 staining based fluorescence microscopic method; type: cell-based
[23] = tested on: Schizosaccharomyces pombe; test: Inhibition of HSET in Schizosaccharomyces pombe TY27 overexpressing GFP-HSET assessed as inhibition of HSET overproduction-induced lethality by measuring increase in cell viability at 0.25 uM incubated for 2 to 3 days relative to control

- pIC50 (MDA-MB-231): 3.57
- inhibition [6]: inactive
Compound: CC1=CCC[C@@H]2[C@@](C)(CC/C(C)=C/C(=O)O)[C@H](C)CC[C@@]12C [KOLAVENIC ACID]
- growth restoration (qualitative) [1]: Dose-dependent effect
- Activity [2]: 8%
- Activity [3]: 59%
- Activity [4]: 50%
- Activity [5]: 7%
- pIC50 (WI-38): 3.58
- fold change (FC) [7]: > 2

Compound: CCCc1cc(C(=O)N[C@H](Cc2ccc(-c3cccc(OC(F)(F)F)c3)nc2)C(=O)N[C@@H]2CCNC2)sc1C
- growth restoration (qualitative) [1]: Dose-dependent effect

- inhibition [8]: inactive
Compound: COC(=O)Nc1nc2cc(C(=O)c3cccs3)ccc2[nH]1

- inhibition [9]: inactive
Compound: CCOC(=O)C1=C(C)NC(=S)NC1c1cccc(O)c1 (centres undefined)

- pIC50 (MDA-MB-231): 5.36
Compound: COc1cccc2c1C(=O)c1c(O)c3c(c(O)c1C2=O)C[C@@](O)(C(=O)CO)C[C@@H]3O[C@H]1C[C@H](N)[C@H](O)[C@H](C)O1 [DOXORUBICIN]

- inhibition [8]: inactive
Compound: CC(=O)O[C@H]1C(=O)[C@@]2(C)[C@H]([C@H](OC(=O)c3ccccc3)[C@]3(O)C[C@H](OC(=O)[C@H](O)[C@@H](NC(=O)c4ccccc4)c4ccccc4)C(C)=C1C3(C)C)[C@]1(OC(C)=O)CO[C@@H]1C[C@@H]2O

- inhibition [8]: inactive
Compound: CC[C@]1(O)C[C@H]2CN(CCc3c([nH]c4ccccc34)[C@@](C(=O)OC)(c3cc4c(cc3OC)N(C)[C@H]3[C@@](O)(C(=O)OC)[C@H](OC(C)=O)[C@]5(CC)C=CCN6CC[C@]43[C@@H]65)C2)C1

- pIC50 (MDA-MB-231): 3.58
- inhibition [6]: inactive
Compound: CC(=O)O[C@@H]1C[C@@]2(C)C(C)=CCC[C@@H]2[C@@](C)(CC/C(C)=C/C(=O)O)[C@@H]1C
- growth restoration (qualitative) [1]: Dose-dependent effect
- inhibition [10]: inactive
- Activity [11]: 8%
- Activity [12]: 81%
- Activity [4]: 49%
- Activity [5]: 11%
- pIC50 (WI-38): 3.58
- fold change (FC) [13]: > 2

- Activity [18]: 49%
- Activity [19]: 23%
- Activity [20]: 44%
- Activity [21]: 77%
- pIC50 (MDA-MB-231): 4.09
- inhibition [22]: Dose-dependent effect
Compound: C/C=C(\C)C(=O)O[C@@H]1C[C@@H](C)[C@@](C)(CC/C(C)=C/C(=O)O)[C@@H]2CCC=C(C)[C@]12C
- growth restoration (qualitative) [1]: Dose-dependent effect
- inhibition [14]: inactive
- Activity [15]: 13%
- Activity [16]: 89%
- Activity [17]: 53%
- Activity [4]: 12%
- pIC50 (WI-38): 4.00
- fold change (FC) [23]: > 2
